CHO parental Ca – ATP-evoked calcium signal inhibitors, parental CHO, primary screen, counter-screen for OX1R antagonist project, cell-based, fluorescence, Fluo-8 calcium dye; parental CHO-K1, ATP-induced calcium, Fluo-8 fluorescence; inhibition, % at 5.6 µM; AID 463079, 2010; hit rate 0.63% among 330,000;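 active means inhibition above that plate's mean sample inhibition plus 3 SD, cut at about 26% in these data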
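Test system: untransfected parental CHO cell line; also added: ATP stimulus; dosing: 5.6 µM, single dose; signal: calcium-sensitive Fluo-8 fluorescence; measure: percent inhibition of ATP-evoked calcium rise, normalized to controls; benchmarks: low control ATP plus DMSO, high control DMSO only; replication: one well per compound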
TAAR1 antag – human TAAR1 antagonists, primary screen, Fluo-8 calcium fluorescence, CHO RD-HGA16 cells; Trace amine-associated receptor 1 (Homo sapiens), Q96RJ0; antagonist; inhibition, % at 3 µM; hit rate 1.5% among 360,000;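 active means inhibition above a per-plate cutoff, the mean inhibition of test compounds on that plate plus 3 SD, cut at about 49% in these data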
Target sequence (Q96RJ0 whole entry, looked up): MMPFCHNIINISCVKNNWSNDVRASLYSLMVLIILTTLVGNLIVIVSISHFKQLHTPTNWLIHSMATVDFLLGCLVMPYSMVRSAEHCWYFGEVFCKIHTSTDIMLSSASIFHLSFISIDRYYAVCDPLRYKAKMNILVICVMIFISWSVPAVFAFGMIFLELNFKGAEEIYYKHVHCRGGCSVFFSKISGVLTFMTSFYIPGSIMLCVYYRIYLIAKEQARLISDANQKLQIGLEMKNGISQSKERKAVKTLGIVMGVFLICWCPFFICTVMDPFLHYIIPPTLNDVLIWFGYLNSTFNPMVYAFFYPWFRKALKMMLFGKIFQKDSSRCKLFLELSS
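Test system: hTAAR1-expressing CHO RD-HGA16 cells, Gα16-coupled; Probe or stimulus: EC80 β-phenethylamine stimulus; Compound dosing: single nominal final test compound concentration of 3 µM; Timing: 140 s kinetic read after compound, 140 s after agonist; Signal: Fluo-8 calcium-sensitive fluorescence; Measure: % inhibition of agonist calcium response; Controls: DMSO and EC80 PEA controls.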
OX1R antag-1 – OX1R (HCRTR1) antagonists, primary screen, fluorescence, CHO/OX1R cells, Fluo-8 calcium, orexin A | Fluo-8 calcium fluorescence | inhibition, % at 5 µM | hit rate 0.43% among 330,000 | AID 434989, 2010;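 active means inhibition above its plate's threshold, mean inhibition of all tested compounds on the plate plus 3 SD, cut at about 37% in these data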
Target sequence (O43613 whole entry, looked up): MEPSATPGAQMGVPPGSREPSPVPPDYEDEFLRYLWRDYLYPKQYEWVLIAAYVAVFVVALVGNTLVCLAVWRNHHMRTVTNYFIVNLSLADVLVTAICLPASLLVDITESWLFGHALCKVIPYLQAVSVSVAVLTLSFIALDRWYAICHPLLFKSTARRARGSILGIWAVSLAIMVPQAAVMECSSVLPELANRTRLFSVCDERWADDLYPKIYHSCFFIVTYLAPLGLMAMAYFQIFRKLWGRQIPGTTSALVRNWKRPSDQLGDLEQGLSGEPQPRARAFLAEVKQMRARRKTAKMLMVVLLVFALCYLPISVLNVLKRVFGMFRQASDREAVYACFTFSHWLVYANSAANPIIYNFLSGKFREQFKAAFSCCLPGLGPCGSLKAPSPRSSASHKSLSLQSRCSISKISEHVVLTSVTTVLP
TAAR1 ag – human TAAR1 agonists, primary screen, Fluo-8 calcium fluorescence, CHO RD-HGA16 cells | Trace amine-associated receptor 1 (Homo sapiens), Q96RJ0 | vehicle wells 0%, saturating PEA agonist 100% | activation, % at 3 µM | hit rate 0.99% among 360,000;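 active means activation above the mean activation of all test compounds in the run plus 3 SD, cut at about 38% in these data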
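Benchmarks: low control DMSO, high control PEA (EC100); System: CHO RD-HGA16 cells carrying human TAAR1 plus Gα16; Detection: Fluo-8 fluorescence, 5 s baseline then 140 s kinetic read; Schedule: 17-24 h plating, Fluo-8 75 min 37 °C, 30 min RT; Read-out basis: % activation from peak over basal fluorescence ratio, DMSO-to-PEA scaled.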
GalR3 antag – GalR3 antagonists in HEK293 cells, primary screen, cell-based, fluorescence readout; inhibition, % at 3 µM; HEK293 GalR3-CNG cAMP membrane potential fluorescence; galR3 body fused to GalR1 C-terminus; hit rate 0.44% among 360,000; Galanin receptor type 3 (Homo sapiens), O60755;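 active means inhibition above the screen-wide average plus 3 SD, cut at about 13% in these data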;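 further: forskolin and galanin both at EC90 stimulate the cells; cAMP rise reported by CNG channel membrane potential dye signal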
OX1R antag-2 – antagonists of human orexin 1 receptor (OX1R) | hit rate 1.8% among 330,000 | inhibition, % at 6.6 µM | Orexin/Hypocretin receptor type 1 (Homo sapiens), O43613 | OX1R-expressing cells, FRET antagonist read-out | AID 485270, 2010; in the data active means inhibition mostly above about 38%, no sharp cut-off; inactive means mostly below about 40%
Of the large screens only hits and unclear results are named; the others gave an inactive call. In the library only some 4.2% were active in any assay of this set; here they are far more common.

CCOc1ccccc1NC(=O)N1CCC2(CC1)OCCO2	none
CCCOP(=O)(OCCC)C(NC(=O)c1ccccc1)=C(Cl)Cl	none
Cc1c(CC(=O)N2C[C@H]3C[C@@H](C2)c2cccc(=O)n2C3)c(=O)oc2cc(O)c(Cl)cc12	none
O=C1NC(=S)N(c2ccc(Cl)cc2)C(=O)/C1=C/N1CCN(C(=O)c2ccco2)CC1	TAAR1 ag 38.5
CC(=O)OC(C)(C)/C=C/C(=O)[C@](C)(O)C1[C@H](O)C[C@@]2(C)C3CC=C4C(C[C@H](O)C(=O)C4(C)C)[C@]3(C)C(=O)C[C@]12C (stereo partly specified)	none (no result: TAAR1 antag, TAAR1 ag, GalR3 antag)
O=c1[nH]c2ccccc2n1C1CCN(C(c2cc3ccccc3o2)c2nnnn2-c2ccc3c(c2)OCCO3)CC1 (stereo unspecified)	TAAR1 antag 65.9 (no result: CHO parental Ca, OX1R antag-1, OX1R antag-2)
CCOP(=O)(OCC)C(NC(=O)c1ccc(Cl)cc1)=C(Cl)Cl	none
NC(=O)CN1CC(c2ccccc2)CC1=O (stereo unspecified)	none
O=C(NC(=C(Cl)Cl)P(=O)(c1ccccc1)c1ccccc1)c1ccccc1	OX1R antag-2 69.0
COc1ccc(C(=O)N2CCOCC2)cc1S(=O)(=O)N1CCC(C)CC1	none
NC1CCc2cc(O)c(O)cc2C1 (stereo unspecified)	TAAR1 ag 39.0
C=C1C2C[C@@]3([C@@H]1O)[C@@H](C[C@@H]2O)[C@@]12C4[C@@H]3C[C@@H]1[C@@](C)(CC[C@@H]2O)CN4CC	none (no result: GalR3 antag)
COC1CC2C=C(C)C=CC=CC(=O)NC(c3ccccc3)CC=CCCC(O)CC(=O)C2=C1O (stereo unspecified)	TAAR1 antag 84.0 (no result: CHO parental Ca, OX1R antag-1, OX1R antag-2)
Oc1ccccc1-[n+]1c(-c2ccccc2)cc(-c2ccccc2)cc1-c1ccccc1	TAAR1 antag 50.8
CCNCCNc1ccc([N+](=O)[O-])c2cccnc12	OX1R antag-2 41.8
COc1ccc(-[n+]2c(-c3ccccc3)cc(-c3ccc(C)cc3)cc2-c2ccccc2)cc1	CHO parental Ca 44.7
CC1CN(c2ccc([N+](=O)[O-])c3cccnc23)CC(C)N1 (stereo unspecified)	OX1R antag-2 79.4
Cn1c(O)c(C=Nc2ccc(F)cc2)c(=O)[nH]c1=O	none
O=[N+]([O-])c1ccc(N2CCCC2)c2ncccc12	none
O=c1[nH]c2ccccc2n1C1CCN(C(c2cccs2)c2nnnn2Cc2ccccc2)CC1 (stereo unspecified)	none (no result: CHO parental Ca, OX1R antag-1, OX1R antag-2)
CC(C)(C)n1nnnc1C(CCc1ccccc1)N1CCC(n2c(=O)[nH]c3ccccc32)CC1 (stereo unspecified)	none (no result: CHO parental Ca, OX1R antag-1, OX1R antag-2)
O=c1[nH]c2ccccc2n1C1CCN(C(c2nnnn2C2CCCC2)C2CC2)CC1 (stereo unspecified)	none (no result: CHO parental Ca, OX1R antag-1, OX1R antag-2)
CSCCC(c1nnnn1C1CCCCC1)N1CCC(n2c(=O)[nH]c3ccccc32)CC1 (stereo unspecified)	TAAR1 antag 62.3 (no result: CHO parental Ca, OX1R antag-1, OX1R antag-2)
Cc1ccc(C[n+]2c(-c3ccc(C)cc3)cc(-c3ccc(C)cc3)cc2-c2ccc(C)cc2)cc1	CHO parental Ca 98.3, OX1R antag-1 96.5 (no result: TAAR1 antag, TAAR1 ag, GalR3 antag)
O=C(C1CCCO1)N1CCC2(CC1)OCCO2 (stereo unspecified)	none
CN1CCN(c2ccc([N+](=O)[O-])c(Sc3nncn3C)c2)CC1	none
[O-]c1ccccc1-[n+]1c(-c2ccccc2)cc(-c2ccccc2)cc1-c1ccccc1	CHO parental Ca 47.9
CCOc1cc2c(cc1OCC)-n1cccc1C(c1ccc(C(C)C)cc1)NC2 (stereo unspecified)	CHO parental Ca 56.5
CC1CCN(S(=O)(=O)c2ccc(NN=C(C#N)C#N)cc2)CC1	OX1R antag-2 101.0 (no result: TAAR1 antag, TAAR1 ag, GalR3 antag)
O=c1[nH]c2ccccc2n1C1CCN(C(c2nnnn2C2CCCCC2)C2CC2)CC1 (stereo unspecified)	TAAR1 antag 52.0, TAAR1 ag 58.1 (no result: CHO parental Ca, OX1R antag-1, OX1R antag-2)
Cc1ccccc1-[n+]1c(-c2ccccc2)cc(-c2ccccc2)cc1-c1ccccc1	CHO parental Ca 54.2
CC1=CC2OC3CC4OC(=O)C=CC=CC(=O)OCCC(C)C(O)C(=O)OCC2(CC1)C4(C)C31CO1 (stereo unspecified)	TAAR1 antag 89.2 (no result: CHO parental Ca, OX1R antag-1, OX1R antag-2)
Cc1ccc2c(c1)CC1(CN2C)C(=O)NC(=O)N(CCC2=CCCCC2)C1=O (stereo unspecified)	none
CN1CCN(c2ccc([N+](=O)[O-])c(N/N=C3\CN4CCC3CC4)c2)CC1	OX1R antag-2 56.0
CC1COC2N=C(N[N+](=O)[O-])NC2O1 (stereo unspecified)	none
CCNc1cc(N2CCN(C)CC2)ccc1[N+](=O)[O-]	OX1R antag-2 50.6
O=c1[nH]c2ccccc2n1C1CCN(C(c2cccc3ccccc23)c2nnnn2-c2ccc3c(c2)OCCO3)CC1 (stereo unspecified)	none (no result: CHO parental Ca, OX1R antag-1, OX1R antag-2)
CC1(C)C[C@H]2C=C(C=O)[C@]3(C=O)C[C@]3(C)[C@H]2C1	CHO parental Ca 69.0, OX1R antag-1 39.6
COc1ccc(NP(=O)(Oc2ccccc2OC)Oc2ccccc2OC)cc1	TAAR1 antag 59.3
Cc1cccc(-n2c(O)c(/C=N/Nc3nc4c(c(=O)n(C)c(=O)n4C)n3C)c(=O)[nH]c2=S)c1	none
O=c1[nH]c2ccccc2n1C1CCN(C(c2nnnn2Cc2ccccc2)C2CC2)CC1 (stereo unspecified)	TAAR1 antag 63.1 (no result: CHO parental Ca, OX1R antag-1, OX1R antag-2)
CC1CCOC(=O)C=CC=CC(=O)OC2CC3OC4C5OC5(C)C(O)CC4(COC(=O)C1O)C2(C)C31CO1 (stereo unspecified)	none (no result: CHO parental Ca, OX1R antag-1, OX1R antag-2)
CNCC(O)c1cc(OCc2ccccc2)c(OCc2ccccc2)cc1F (stereo unspecified)	TAAR1 ag 45.3
CCOc1cc2c(cc1OCC)-n1cccc1C(c1ccc(F)cc1)NC2 (stereo unspecified)	none
CC1CCC(C(C)C)C(OC(=O)Cn2c(COc3ccccc3)[n+](C)c3ccccc32)C1 (stereo unspecified)	CHO parental Ca 50.1, OX1R antag-1 35.7
COc1ccc(-c2cc(-c3ccccc3)[n+](C)c(-c3ccccc3)c2)cc1	none
Cn1c(O)c(/C=C2/C=CC=N2)c(=O)[nH]c1=O	OX1R antag-2 49.6
Nc1ccccc1-[n+]1c(-c2ccccc2)cc(-c2ccccc2)cc1-c1ccccc1	none
c1ccc(CCNCc2cccs2)cc1	TAAR1 ag 38.9 (no result: CHO parental Ca, OX1R antag-1, OX1R antag-2)

Screens: PubChem BioAssay, The Scripps Research Institute Molecular Screening Center
